Data reported in paper PMC12137120 (Nature, 2025).
Changes are numbered by the printed parent chain.

What was measured:
SHOC2–NRAS(Q61R) = molecular target: T1, SHOC2–NRAS(Q61R) (Homo sapiens, UniProt Q9UQ13); assay: TR-FRET competitive binding assay SHOC2–NRAS Q61R:GTP; conditions: versus (R)-5
T1 sequence (Q9UQ13 1-582): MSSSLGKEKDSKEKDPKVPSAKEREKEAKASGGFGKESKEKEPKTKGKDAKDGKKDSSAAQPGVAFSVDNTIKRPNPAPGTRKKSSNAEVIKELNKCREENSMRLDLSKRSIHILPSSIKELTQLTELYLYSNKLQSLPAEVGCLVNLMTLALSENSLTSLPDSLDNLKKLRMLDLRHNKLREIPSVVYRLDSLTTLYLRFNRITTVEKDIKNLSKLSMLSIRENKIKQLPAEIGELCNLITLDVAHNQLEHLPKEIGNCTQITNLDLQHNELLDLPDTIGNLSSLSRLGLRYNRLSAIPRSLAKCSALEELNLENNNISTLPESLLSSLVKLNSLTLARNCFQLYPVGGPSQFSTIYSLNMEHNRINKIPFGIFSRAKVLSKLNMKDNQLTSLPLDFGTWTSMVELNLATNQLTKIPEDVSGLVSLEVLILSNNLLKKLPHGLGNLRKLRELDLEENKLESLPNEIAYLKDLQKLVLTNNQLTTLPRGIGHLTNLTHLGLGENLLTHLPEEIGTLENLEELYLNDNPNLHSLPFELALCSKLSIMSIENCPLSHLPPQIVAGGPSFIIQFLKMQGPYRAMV

SHOC2(G290A)–NRAS(Q61R) = molecular target: T2, SHOC2(G290A)–NRAS(Q61R) (Homo sapiens, UniProt Q9UQ13, G290A); assay: TR-FRET assay with resistant mutant SHOC2; assay type: binding
T2 sequence (Q9UQ13 1-582 G290A): T1 sequence (Q9UQ13 1-582) with G290A

SHOC2 (80–582) = molecular target: T3, SHOC2 (80–582) (Homo sapiens, UniProt Q9UQ13); assay: SPR to assess affinity of low-molecular-weight ligands on immobilized SHOC2; assay type: binding; conditions: versus (R)-5
T3 sequence (Q9UQ13 80-582): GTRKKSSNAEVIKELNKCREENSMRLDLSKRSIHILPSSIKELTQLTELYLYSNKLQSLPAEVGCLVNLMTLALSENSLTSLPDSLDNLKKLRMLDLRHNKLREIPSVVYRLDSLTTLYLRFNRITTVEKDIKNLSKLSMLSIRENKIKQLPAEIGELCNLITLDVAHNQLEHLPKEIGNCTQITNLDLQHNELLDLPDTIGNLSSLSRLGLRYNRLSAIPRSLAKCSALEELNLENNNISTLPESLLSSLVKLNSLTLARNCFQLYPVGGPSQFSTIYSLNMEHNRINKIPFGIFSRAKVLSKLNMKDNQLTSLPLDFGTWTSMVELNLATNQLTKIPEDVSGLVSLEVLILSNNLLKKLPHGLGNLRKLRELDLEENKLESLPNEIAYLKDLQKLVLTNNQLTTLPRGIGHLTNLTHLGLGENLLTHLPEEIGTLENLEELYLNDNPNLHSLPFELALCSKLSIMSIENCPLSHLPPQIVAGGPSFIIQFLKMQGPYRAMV

SHOC2(WT)–NRAS(Q61K) = molecular target: T4, SHOC2(WT)–NRAS(Q61K) (Homo sapiens, UniProt Q9UQ13); assay: SHOC2–NRAS; assay type: cell-based
T4 sequence (Q9UQ13 1-582): T1 sequence (Q9UQ13 1-582)
Method in brief: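 Monoclonal HEK 293T lines stably expressed full-length SHOC2–SmBiT with LgBiT–NRAS(Q61K); a SmBiT–128-aa linker–LgBiT line served as control. Cells were kept in DMEM with 10% FCS. 20,000 cells per well were seeded in medium with 0.1% FCS and held 2 h at 37 °C. Test compound was given for 4 h (seven-point 1:3, 30 µM to 40 nM). Medium was then replaced with phenol-red-free Opti-MEM plus NanoGlo Live substrate (1:60). n = 3 biological samples.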

SHOC2(G290A)–NRAS(Q61K) = molecular target: T5, SHOC2(G290A)–NRAS(Q61K) (Homo sapiens, UniProt Q9UQ13, G290A); assay: SHOC2; assay type: cell-based
T5 sequence (Q9UQ13 1-582 G290A): T1 sequence (Q9UQ13 1-582) with G290A
Method in brief: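 HEK 293T cells were plated at 20,000 per well and incubated overnight at 37 °C, 5% CO2. They were then transiently transfected with SHOC2(G290A)–SmBiT and LgBiT–NRAS(Q61K) and incubated overnight again. Test compound was added for 4 h as a seven-point 1:3 series from 10 µM […], from stock in DMSO/H2O 90:10. NanoGlo Live substrate (1:60 in phenol-red-free Opti-MEM) was then added.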

MELJUSO cells [1] = assay: Immunoblot of MAPK signalling; assay type: cell-based, human
Method in brief: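 MELJUSO cells were treated either with increasing doses for 24 h or with 30 µM over a time course. Lysis was in 1% Triton X-100/Tris-HCl pH 7.4/NaCl/EDTA buffer with phosphatase and protease inhibitors, then clearing at 13,000 rpm, 4 °C, 20 min and BCA protein assay. Immunoblots of the time course were quantified by densitometry as pCRAF/CRAF and pERK/ERK. Two independent experiments were run.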

A375 cells [2] = assay: Immunoblot of MAPK signalling; assay type: cell-based, human; conditions: BRAF(mut) melanoma cells A375, 30 µM, time course
Method in brief: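 A375 cells got 30 µM test compound and were collected at several time points. They were cleared at 13,000 rpm, 4 °C, 20 min, protein was quantified by BCA, and samples were immunoblotted. Two independent experiments were run.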

[3] = test system: RAS mutant and wild-type cell lines; assay: Immunoblot of MAPK signalling in a panel of RAS mutant and wild-type cell lines; assay type: cell-based, human; conditions: 4 h, 30 µM
GTP-loaded RAS = assay: Active RAS pull-down assay; assay type: cell-based, human; conditions: Mel Juso and A375 cells, 30 µM, 2 h and 4 h
Method in brief: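 Cells were treated with 30 µM test compound or DMSO for 2 h and 4 h, then lysed per the kit. 400 µg lysate was rotated with Raf-RBD beads for 1 h at 4 °C. Bound protein was eluted in 2× Laemmli buffer, boiled 5 min at 95 °C and immunoblotted alongside total lysates. Two independent experiments were run.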

Mel Juso cell line = assay: RNA-seq global transcriptome analysis; assay type: cell-based, human; conditions: 4 h and 24 h, 30 µM and 100 µM
MELJUSO cells [4] = assay: Incucyte 3D cell proliferation; assay type: cell-based, human; conditions: RAS(Q61L) melanoma MELJUSO; twice-a-week treatment, 30 µM
Method in brief: (§1)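 Cells were seeded in sextuplicate in ultralow-attachment round-bottom plates in 10% FCS medium, spun 3 min at 200g and left 24 h to form spheroids or aggregates. They were dosed with 30 µM test compound or DMSO twice weekly at 37 °C, 5% CO2, and imaged by Incucyte every 6 h for three weeks at ×10. Data are mean ± s.d., n = 6; two independent experiments.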

A375 cells [5] = assay: Incucyte 3D cell proliferation; assay type: cell-based, human; conditions: BRAF(V600E) melanoma A375; twice-a-week treatment, 30 µM
Method in brief: as §1

[6] = test system: RAS mutant and RAS WT cell lines; assay: Incucyte 3D cell proliferation, panel of RAS mutant and RAS WT cell lines; assay type: cell-based, human; conditions: 30 µM
Method in brief: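 For spheroid or aggregate formation, cells were seeded in sextuplicate in ultralow-attachment round-bottom plates in 10% FCS medium, centrifuged 3 min at 200g and left 24 h. They were treated with 30 µM test compound or DMSO at 37 °C, 5% CO2, and imaged on an Incucyte every 6 h for three weeks at ×10.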

Compound	fold higher potency in TR-FRET assay (SHOC2–NRAS(Q61R))	activity in SHOC2(G290A)–NRAS(Q61R) TR-FRET (SHOC2(G290A)–NRAS(Q61R))	fold higher potency in SPR assay (SHOC2 (80–582))	activity in SHOC2(WT)–NRAS(Q61mut) NanoBiT assay (SHOC2(WT)–NRAS(Q61K))	activity in SHOC2(G290A)–NRAS(Q61mut) NanoBiT assay (SHOC2(G290A)–NRAS(Q61K))	inhibited CRAF (phospho-S259) levels (MELJUSO cells [1]; MELJUSO, 30 µM, time course)	MEK and ERK phosphorylation (MELJUSO cells [1]; NRAS(Q61mut) melanoma cells MELJUSO, 24 h increasing doses)	pERK or pMEK inhibition (A375 cells [2])	MAPK signalling in EGFRΔex19 cells [3]	MAPK signalling in wild-type RTK/RAS or BRAF(V600E) mutant cell lines [3]	MAPK signalling in RAS mutant settings ([3]; Q61L, G12D and G12C mutant conditions)	RAS–GTP loading (GTP-loaded RAS)	transcriptome changes, RAS/MAPK-associated genes (Mel Juso cell line)	3D cell proliferation (MELJUSO cells [4])	3D cell proliferation (A375 cells [5])	3D proliferation in wild-type RAS settings ([6]; including EGFRΔex19 cells)	3D proliferation of RAS mutant models ([6]; prolonged treatment)	MAPK signalling in all cell models tested [3]
CC(C)(C(=O)O)[C@H](NC(=O)Cc1cccc(I)c1)c1ccc2oc(=O)[nH]c2c1 [Compound 6, (R)-3-(2-(3-iodophenyl)acetamido)-2,2-dimethyl-3-(2-oxo-2,3-dihydrobenzo[d]oxazol-5-yl)propanoic acid]	10 fold	fully abolish compound 6 activity	10 fold	selective displacement	no activity	increased levels	dose-dependent inhibition	did not show any pERK or pMEK inhibition	only minor effects	no detectable effect	downregulated MAPK signalling	unaffected	dose-dependent and time-dependent modulation	suppressed the cell proliferation	but not of BRAF(V600E)	none	anti-proliferative effects	–
CC(C)(C(=O)O)[C@@H](NC(=O)Cc1cccc(I)c1)c1ccc2oc(=O)[nH]c2c1 [Compound 7, (S)-3-(2-(3-iodophenyl)acetamido)-2,2-dimethyl-3-(2-oxo-2,3-dihydrobenzo[d]oxazol-5-yl)propanoic acid]	–	–	–	no activity	–	–	–	–	–	–	–	–	no significant changes	–	–	–	–	inert
